In ChEMBL document CHEMBL4428120, “In silico and in vitro methods to identify ebola virus VP35-dsRNA inhibitors” (Bioorg Med Chem, 2016):
Active and inactive are the calls of the source. No cut-off for these calls is given here.

Columns and labels:
Ebolavirus [1] = assay: (§1) Inhibition of fluorescent dsRNA probe binding to N-terminal His-tagged recombinant Ebola virus VP35 interferon inhibitory domain pre-incubated for 5 mins before dsRNA addition and measured after 5 mins by ethidium bromide displacement based EMSA method relative to control
In short: (§2)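 EMSA: Ni-NTA-purified recombinant VP35 IID was 400 nM before probe addition, in Tris-HCl pH 7.5/NaCl/10% glycerol buffer. Compound was diluted twofold serially from 200 μM and incubated 5 min. An equal volume of 60 nM Cy5.5-dsRNA probe was added, then 5 min at room temperature and then on ice. Agarose gel, infrared scan; IC50 taken from the dose-response.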

[2] = as §1; design: species or system Ebolavirus; in short: as §2
RNA = assay: Binding affinity to RNA (unknown origin) assessed as inhibition of fluorescent dsRNA probe binding to DNA at 200 uM at 200 uM pre-incubated for 5 mins before dsRNA addition and measured after 5 mins by ethidium bromide displacement based EMSA method relative to control; format: nucleic-acid assay
Ebolavirus [3] = assay: as §1, with “domain assessed as normalized intensity for DNA binding at 200 uM” for “domain”; design: scale not given: the % may be the effect or the level left
DNA = assay: Binding affinity to DNA (unknown origin) assessed as inhibition of fluorescent dsRNA probe binding to DNA at 200 uM at 200 uM pre-incubated for 5 mins before dsRNA addition and measured after 5 mins by ethidium bromide displacement based EMSA method relative to control; format: nucleic-acid assay
Ebolavirus [4] = assay: Inhibition of fluorescent dsRNA probe binding to N-terminal His-tagged recombinant Ebola virus VP35 interferon inhibitory domain at 200 uM pre-incubated for 5 mins before dsRNA addition and measured after 5 mins by ethidium bromide displacement based EMSA method relative to control
In short: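 Recombinant VP35 IID was expressed in E. coli BL-21 and purified on Ni-NTA. It was 400 nM before probe addition, in 10 mM Tris-HCl pH 7.5, 10 mM NaCl, 10% glycerol, with 200 μM compound for 5 min. An equal volume of 60 nM Cy5.5-labelled 10-bp dsRNA was added, then 5 min at room temperature and then on ice. Run on 1% agarose in chilled TAE; infrared scan.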

| SMILES | inhibition (Ebolavirus [1]) | IC50 [2] [µM] | Activity (RNA) | Activity (Ebolavirus [3]) [%] | Activity (DNA) | inhibition (Ebolavirus [4]) |
| --- | --- | --- | --- | --- | --- | --- |
| COC1=C/C(=C/C=C(\NNC(=S)NN)c2sc(NNC(C)=O)nc2C)C=CC1=O | Dose-dependent effect | 20 | inactive | 81.5 | inactive | – |
| CCOC(=O)NC(NC(=O)OCC)c1ccc(C(NC(=O)OCC)NC(=O)OCC)cc1 | – | – | inactive | 79.6 to 108 | inactive | > 50% |
| CN1CCN(CCSC(=O)C(Cl)(c2ccccc2)C2CCCC2)CC1 (stereo not drawn) | – | – | inactive | 72.3 to 91.8 | inactive | > 50% |
| CCC(=O)NNC(/C=C/c1cccc(O)c1)=C1/S/C(=N\c2ccc(C)cc2[N+](=O)[O-])N=C1C | – | – | inactive | 73.8 to 92.7 | inactive | – |
| NC(=O)NC(NC(=O)NC(NC(N)=O)c1ccco1)c1ccco1 (stereo not drawn) | – | 4 | inactive | 98.1 to 116 | inactive | > 50% |
| O=C(OCCCCOC(=O)N1C(=O)c2ccccc2C1=O)N1C(=O)c2ccccc2C1=O | – | – | Active | 46.8 to 78.5 | Active | > 50% |
| CNCc1ccco1 | – | – | inactive | 110 to 117 | inactive | inactive |
| Nc1nnc2nc(CC(=O)c3cccc([N+](=O)[O-])c3)c(CC(=O)c3cccc([N+](=O)[O-])c3)nn12 | – | – | inactive | 60.7 to 88.8 | inactive | – |
| Cc1nc(-n2nc(-c3ccccc3)cc2-c2ccccc2)sc1C(=O)/C=C/c1ccc([N+](=O)[O-])cc1 | – | – | inactive | 76.3 | inactive | – |
| c1coc(CNCNCc2ccco2)c1 | – | – | inactive | 45 to 98.4 | inactive | inactive |
| CCOc1ccccc1C(SCC(=O)O)SCC(=O)O | – | – | inactive | 92 to 107 | inactive | > 50% |
